Results from different studies.
Protocols differ between the studies behind these lines.
Target: Myotonin-protein kinase (DMPK, Homo sapiens, UniProt Q09013)
One construct used (Q09013 1-629): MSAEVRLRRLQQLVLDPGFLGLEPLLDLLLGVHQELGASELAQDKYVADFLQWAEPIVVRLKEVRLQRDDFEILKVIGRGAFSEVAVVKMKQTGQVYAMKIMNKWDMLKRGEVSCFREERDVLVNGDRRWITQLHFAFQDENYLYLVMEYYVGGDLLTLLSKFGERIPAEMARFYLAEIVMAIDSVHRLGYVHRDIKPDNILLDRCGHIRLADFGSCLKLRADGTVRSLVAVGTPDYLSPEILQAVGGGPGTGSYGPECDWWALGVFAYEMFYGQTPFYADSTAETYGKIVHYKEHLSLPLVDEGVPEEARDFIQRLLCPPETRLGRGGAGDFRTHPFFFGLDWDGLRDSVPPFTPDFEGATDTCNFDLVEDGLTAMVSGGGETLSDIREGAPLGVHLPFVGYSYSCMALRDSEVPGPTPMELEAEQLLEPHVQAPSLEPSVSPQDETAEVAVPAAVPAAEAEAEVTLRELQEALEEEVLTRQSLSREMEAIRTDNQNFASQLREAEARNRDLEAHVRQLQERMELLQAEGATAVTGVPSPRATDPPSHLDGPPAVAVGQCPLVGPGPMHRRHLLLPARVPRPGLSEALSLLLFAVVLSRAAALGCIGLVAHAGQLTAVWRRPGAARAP

Nc1ncc2c(n1)-c1c([nH]c3ccc(C#CC4CC4)cc13)CCCC2  remaining binding (binding, competition with immobilised ligand; 1 µM): 82%
O=C(NCCCC1CCCCC1)c1ccc(CNC(=O)c2cnn(-c3ccccc3)c2C(F)(F)F)cc1  remaining binding (cell-free assay, competition with immobilised ligand; 0.1 µM): 83%
O=C(NCCCN1CCOCC1)c1ccc(Nc2ncc(Cl)c(-c3ccc(Cl)s3)n2)cc1  remaining binding (binding, competition with immobilised ligand; 1 µM): 100%
Cn1nc(C(=O)NCc2ccc(C(=O)O)cc2)cc1-c1ccc2[nH]ccc2c1  remaining binding (cell-free assay, competition with immobilised ligand; 0.1 µM): 76%
O=C(NCCCN1CCOCC1)c1ccc(Nc2nccc(-c3cc4ccccc4s3)n2)cc1  remaining binding (binding, competition with immobilised ligand; 1 µM): 100%
C[C@H]1CCN(c2nccc(-c3cnn4ncccc34)n2)C1  remaining binding (binding; 1 µM): 100%
O=C(Nc1c[nH]nc1C(=O)NC1CCNCC1)c1cc(F)cc(F)c1  remaining binding (binding, competition with immobilised ligand; 1 µM): 100%
COc1cnc(Nc2cccc(S(N)(=O)=O)c2)nc1N1CCN(c2ccccc2)CC1  remaining binding (binding, competition with immobilised ligand; 1 µM): 100%
CO[C@@H](C)c1c(Nc2ccc([C@@H](N(C)C(=O)C3CCS(=O)(=O)CC3)C(F)(F)F)cc2)cnc2cc(Cl)nn12  remaining binding (cell-free assay, competition with immobilised ligand; 1 µM): 91%
FC(F)(F)Oc1cccc(-c2cnc3ccc(-c4ccncc4)nn23)c1  remaining binding (cell-free assay, competition with immobilised ligand; 5 µM): 99%
c1cnn2ncc(-c3ccnc(N4CCC45COC5)n3)c2c1  remaining binding (binding; 1 µM): 98%
COc1ncc2cc3ccccc3nc2c1C#N  remaining binding (cell-free assay, competition with immobilised ligand; 5 µM): 100%
CN(CCCC(F)(F)F)c1nccc(-c2cnn3ncccc23)n1  remaining binding (binding; 1 µM): 80%
C[C@@H](c1ccc(-n2cnc3c(N)ncnc32)cc1)N1CCc2nn(C)c(Cc3ccccc3)c2C1=O  remaining binding (binding, competition with immobilised ligand; 0.1 µM): 86%
CN(C)c1nccc(-c2cnn3ncccc23)n1  remaining binding (binding; 1 µM): 100%
O=C(c1ccc(Nc2ncc(Cl)c(-c3ccc(Cl)s3)n2)cc1)N1CCC(N2CCCC2)CC1  remaining binding (binding, competition with immobilised ligand; 1 µM): 100%
N[C@@H]1CCN(c2nccc(-c3cnn4ncccc34)n2)C1  remaining binding (binding; 1 µM): 94%
CNCc1ccccc1-c1csc([C@H](C)Nc2nc(C)nc3cc(OC)c(OC)cc23)c1  remaining binding (cell-free assay, competition with immobilised ligand; 1 µM): 85%
COc1ccnn2ncc(-c3ccnc(N(C)C)n3)c12  remaining binding (binding; 1 µM): 100%
C[C@H](NC(=O)c1cnc2n1[C@](C)(Cc1ccc(C#N)cc1)C(=O)N2c1cc(Cl)c(F)c(Cl)c1)C(=O)NC1(c2ccccn2)CC1  remaining binding (cell-free assay, competition with immobilised ligand; 1 µM): 67%
CC1CCCN1c1nccc(-c2cnn3ncccc23)n1 (stereo not shown)  remaining binding (binding; 1 µM): 94%
COc1cccc(CNC(=O)c2nc3scc(COCc4ccc(C(=O)O)cc4)c3c(=O)[nH]2)c1  remaining binding (cell-free assay, competition with immobilised ligand; 1 µM): 85.4%
